Screening results as filed in PubChem.
UBC13 polyUb: blocks human UBC13 polyubiquitin chain formation; TR-FRET; 330,000 tested, 0.47% active; inhibition, % at 20 µM; P61088; AID 485273; in the data active = inhibition above about 45%, passing the limit was not always enough
CHOP UPR activ: apoptotic UPR (CHOP) activation. activation, % at 10 µM. AID 449763. CHO-CHOP luciferase reporter, luminescence; percent of tunicamycin response over DMSO baseline. 330,000 tested, 0.34% active;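 active = at 10 µM dose, activation of 40% or more, normalized to positive control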;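 also: 100% = tunicamycin at 10 µg/mL and 0% = DMSO alone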
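Assay system: CHO-CHOP cells, stable luciferase reporter of PERK-eIF2a-CHOP signalling / Buffer or medium: F12 plus 10% serum / Compound dosing: one dose, 10 µM in 0.5% DMSO / Times: 6 h compound treatment, 37 °C / Technique: luciferase luminescence / Read-out: % reporter activation, DMSO baseline versus tunicamycin full activation / Benchmarks: tunicamycin and DMSO controls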
Apaf-1 inh: blocks human Apaf-1 apoptosome activity | O14727 | reconstituted apoptosome caspase-3 activity, DEVD-Rh110 fluorescence | inhibition, % at 20 µM | 330,000 tested, 0.71% active | AID 489030; active = inhibition of at least 40% at 20 µM;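 also: plate controls were DMSO wells for no effect and DEVD-CHO caspase inhibitor wells for full effect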
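Assay system: Apoptosome proteins | Medium: pH 7.5 Hepes buffer with CHAPS, BSA, DTT | Also added: Cytochrome c and DEVD-Rh110 substrate | Times: 30 min plus 50 min, RT | Detection: Rhodamine 110 fluorescence at Ex 480/Em 540 nm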
Mdm2-MdmX inh: inhibitors of human Mdm2/MdmX interaction; AID 485346; inhibition, % at 8 µM; O15151+Q00987; 330,000 tested, 3% active; SaOS-2 split-luciferase Mdm2/MdmX complementation, luminescence;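 active = inhibition of at least 50% at 8 µM in the primary screen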
UPR XBP1 act: adaptive UPR (XBP1) activation | CHO-XBP1 luciferase reporter, IRE1-XBP1 UPR activation, luminescence; percent of tunicamycin response, DMSO as zero | activation, % at 20 µM | 330,000 tested, 0.33% active | AID 463104;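 active = versus positive control, 20 µM dose yields 30% or more activation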;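 also: 100% = tunicamycin at 10 µg/mL and 0% = DMSO only wells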
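Assay system: IRE1-XBP1 luciferase reporter CHO line. Input: 1000 cells/well. Buffer or medium: F12 with 10% serum. Doses: 20 µM, 1% DMSO. Times: overnight seeding at 37 °C, 6 h compound treatment at 37 °C. Technique: Steady-Glo luciferase glow luminescence, 10 min after reagent addition.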
Mdm2 MdmX conf: human Mdm2/MdmX binding inhibition, confirmed | shares compounds with Mdm2-MdmX inh | luminescent assay | inhibition, % at 8 µM | 10,000 tested, 55% active | AID 489028; in the data active = inhibition above about 40%
FLuc counter: full-length luciferase inhibition in Mdm2/MdmX counter-screen; shares compounds with Mdm2-MdmX inh; SaOS-2 full-length luciferase counterscreen, luminescence; inhibition, % at 8 µM; 6,200 tested, 77% active; AID 504607;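 active = mean inhibition at 8 µM reaching about 37%, which flags the compound as non-specific, limit read from the data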;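 also: p53-null SaOS-2 cells with luciferase driven by a doxycycline-inducible promoter; compound on cells about two nights before reading with doxycycline added after day one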
Active calls of the source: *; nt = not tested or not shown. Compounds with a hit are over-represented: about 4.1% of the library has one in this group of screens.

SMILES	UBC13 polyUb	CHOP UPR activ	Apaf-1 inh	Mdm2-MdmX inh	UPR XBP1 act	Mdm2 MdmX conf	FLuc counter
CCCCn1c(N)c(N(CCOC)C(=O)c2cc(C)oc2C)c(=O)[nH]c1=O	-1	1	-5	-5	-3	nt	nt
Cc1cc(C)nc(SCC(=O)c2ccc(O)c(O)c2)n1	8	-1	2	7	-6	nt	nt
O=c1c(N=Nc2ccc(O)cc2)c(-c2ccccc2)[nH]n1-c1ccc([N+](=O)[O-])cc1	-101	19	-22	100*	12	19	nt
Cc1nn(-c2ccccc2)c(Cl)c1C(=O)N1CCN(c2ncnc3c2cnn3-c2ccccc2)CC1	-8	-5	25	97*	-12	88*	58*
COc1ccc(CNCc2cc3c(C(C)(C)C)nn(-c4ccccc4)c3[nH]c2=O)cc1	8	-1	-2	37	3	nt	nt
C[C@@H]1C=CC(=O)O[C@@H]1c1ccc(Cl)cc1	2	5	1	79*	1	61*	5
Cc1ccc(/C(N)=N/OC(=O)c2cccc(F)c2)cc1	-12	1	6	-59	4	nt	nt
CC(C)CNS(=O)(=O)c1ccc(OCC(=O)NCC2CCCO2)c(Cl)c1 (stereo unspecified)	-2	-1	-4	30	-1	nt	nt
Cc1nnnn1/C(=C\c1ccccc1)C(=O)OCC(=O)Nc1ccc(Cl)cc1F	-1	6	0	67*	-5	61*	61*
Cc1cc(C(=O)CCl)c(C)n1-c1c(C)n(C)n(-c2ccccc2)c1=O	1	28	-2	51*	6	35	nt
COC(=O)c1ccc(-c2ccc(OC)c([C@H]3[C@H]4C=CC[C@@H](C)[C@@H]4C(=O)N3Cc3ccccc3)c2)cc1	-12	1	20	62*	1	45*	46*
Nc1nc(SCc2ccccc2Cl)nc2nc3c(cc12)CCCC3	19	0	-8	14	0	nt	nt
C=CCn1c(COc2ccccc2)nnc1SC(C)C(=O)N/N=C/c1cc(Cl)ccc1O (stereo unspecified)	-20	-4	11	65*	-3	60*	31
CCOc1ccc(OCc2ccc(C(=O)NN=Cc3ccc[nH]3)cc2)cc1	0	3	1	84*	3	73*	28
Cc1ccc(NC(=S)/N=C(\N)Nc2nc(C)c3cc(C)ccc3n2)c(C)c1	-12	2	14	72*	5	41*	79*
Cc1[nH]c2ccccc2c1/C=N/NC(=O)C1CC1(c1ccccc1)c1ccccc1 (stereo unspecified)	5	2	26	65*	5	48*	89*
Cc1noc(C(=O)Nc2ccc(Cl)cc2)c1Cl	-2	0	4	-36	-3	nt	nt
Cc1cc(C)cc(N=c2c([N+](=O)[O-])nn(-c3ccc4c(c3)OCCO4)n2O)c1	-9	13	6	70*	7	65*	45*
COC(=O)c1ccc(CSc2nc3ccccc3c(=O)n2-c2ccc(OC)c(OC)c2)o1	-2	-1	7	11	8	nt	nt
O=C(NCc1ccccn1)c1cc(-c2ccc(-c3ccccc3)cc2)nc2ccccc12	22	2	1	84*	5	61*	54*
CCCCc1ccc(NC(=O)CSc2nc(=O)n(CCN(C)C)c3c2CCC3)cc1	14	2	27	37	5	nt	nt
CCn1c(=O)c(CCC(=O)N2CCOCC2)c(C)c2c(C)nn(-c3ccccc3)c21	20	2	14	62*	-1	33	nt
CCCC(=O)Nc1nnc(S(=O)(=O)N(CC)c2ccc(OC)cc2)s1	-8	0	4	11	-3	nt	nt
CCN(CC)S(=O)(=O)c1ccc(NC(=O)c2cc(-c3cccs3)nc3ccccc23)cc1	15	3	11	50*	0	23	nt
Cc1ccc(C)c(OCC(=O)N/N=C/c2c(C)nn(-c3ccccc3)c2Cl)c1C	5	1	26	51*	1	35	nt
O=C(O)[C@H](Cc1ccccc1)NC(=O)N1CCN(c2cccc(C(F)(F)F)c2)CC1	-2	-1	1	21	-2	nt	nt
N#C/C(=C\c1ccncc1)C(=O)Nc1ccc(C(=O)O)cc1	6	0	-8	2	-2	nt	nt
CCCC(=O)NC(c1ccco1)c1cc(Cl)c2cccnc2c1O (stereo unspecified)	-32	-2	16	65*	0	46*	23
